Assay results published in ChEMBL document CHEMBL4387779, “Design and synthesis of 4β-Acetamidobenzofuranone-podophyllotoxin hybrids and their anti-cancer evaluation” (Bioorg Med Chem Lett, 2019).

Columns and labels:
Assay type in all cases: functional, cell-based
DU-145 = assay: Cytotoxicity against human DU145 cells after 24 hrs by MTT assay; details: DU-145, 24 h
How it was run: (§1)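 Cells seeded at 1×10⁴ per well in complete medium and held 18 h at 37 °C, 5% CO₂. Medium then replaced with fresh medium containing test compounds or etoposide at 0.5, 1 and 2 μM, incubated 24 h at 37 °C. MTT dye added for 2 h, formazan solubilized in extraction buffer, absorbance read at 570 nm. Values mean±SD, three experiments in triplicate.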

A549 = assay: Cytotoxicity against human A549 cells after 24 hrs by MTT assay; details: A549, 24 h; how it was run: as §1
MDA-MB-231 = assay: Cytotoxicity against human MDA-MB-231 cells after 24 hrs by MTT assay; details: MDA-MB-231, 24 h; how it was run: as §1
MCF7 = assay: Cytotoxicity against human MCF7 cells after 24 hrs by MTT assay; details: MCF7, 24 h; how it was run: as §1

| SMILES | IC50 (DU-145) [nM] | IC50 (A549) [nM] | IC50 (MDA-MB-231) [nM] | IC50 (MCF7) [nM] |
| --- | --- | --- | --- | --- |
| COc1cc([C@@H]2c3cc4c(cc3[C@@H](NC(=O)COc3ccc(/C=C5\Oc6ccccc6C5=O)cc3)[C@H]3COC(=O)[C@H]23)OCO4)cc(OC)c1OC | 970 | 100 | 450 | 130 |
| COc1cc(/C=C2\Oc3ccccc3C2=O)ccc1OCC(=O)N[C@@H]1c2cc3c(cc2[C@@H](c2cc(OC)c(OC)c(OC)c2)[C@H]2C(=O)OC[C@@H]21)OCO3 | 3820 | 2750 | – | 4510 |
| COc1ccc(/C=C2\Oc3ccccc3C2=O)cc1OCC(=O)N[C@@H]1c2cc3c(cc2[C@@H](c2cc(OC)c(OC)c(OC)c2)[C@H]2C(=O)OC[C@@H]21)OCO3 | 2550 | 7230 | 8230 | 6230 |
| COc1cc([C@@H]2c3cc4c(cc3[C@@H](O[C@@H]3O[C@@H]5CO[C@@H](C)O[C@H]5[C@H](O)[C@H]3O)[C@H]3COC(=O)[C@H]23)OCO4)cc(OC)c1O [ETOPOSIDE] | 1970 | – | – | 2110 |
| COc1cc([C@@H]2c3cc4c(cc3[C@@H](NC(=O)COc3c(OC)cc(/C=C5\Oc6c(OC)cccc6C5=O)cc3OC)[C@H]3COC(=O)[C@H]23)OCO4)cc(OC)c1OC | 1220 | 1450 | 870 | 230 |
| COc1ccc(/C=C2\Oc3c(OC)cccc3C2=O)cc1OCC(=O)N[C@@H]1c2cc3c(cc2[C@@H](c2cc(OC)c(OC)c(OC)c2)[C@H]2C(=O)OC[C@@H]21)OCO3 | 2330 | – | 2180 | 1870 |
| COc1cc(/C=C2\Oc3c(OC)cccc3C2=O)ccc1OCC(=O)N[C@@H]1c2cc3c(cc2[C@@H](c2cc(OC)c(OC)c(OC)c2)[C@H]2C(=O)OC[C@@H]21)OCO3 | 3980 | 2990 | 2600 | 2350 |
| COc1cc([C@@H]2c3cc4c(cc3[C@@H](NC(=O)COc3ccc(/C=C5\Oc6c(OC)cccc6C5=O)cc3)[C@H]3COC(=O)[C@H]23)OCO4)cc(OC)c1OC | 2090 | 1560 | 1680 | 1980 |
